Laboratory results: ChEMBL document CHEMBL3046030, “Implementation of bio-fungicides and seed treatment in organic rice cv. KDML 105 farming” (2009)

Legend:
Type in all cases: functional
Rhizoctonia solani [1] = assay: Antifungal activity against Rhizoctonia solani assessed as inhibition of spore germination at 1% after 24 hr by compound microscopy
In short: (§1)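 R. solani grown 3 days at 25±2°C in aqueous PDA, rinsed three times with distilled water, then held 2 days to induce spores. Suspension set to about 10^6 cfu/mL by hemacytometer and spread on a thin PDA layer on slides. Watch glass held extract/oil (0.10–1.00% v/v) or sterile water control. Moist sealed chamber, 24 h, 25±2°C; encysted spores counted at x100; % inhibition versus control.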

Aspergillus flavus [2] = assay: Antifungal activity against Aspergillus flavus assessed as inhibition of spore germination at 0.10% after 24 hr by compound microscopy
Fusarium verticillioides [3] = assay: Antifungal activity against Fusarium verticillioides assessed as mycelial growth inhibition after 96 hr by agar overlay method
In short: (§2)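 Agar overlay method: plant extract or essential oil was mixed into PDA at 0.10, 0.25, 0.50 and 1.00% v/v. A 5 mm plug from a 7-day culture was placed upside down on each plate and incubated 96 h at 25±2°C. Colony diameter was compared with an untreated control as % inhibition = (C−T)/C×100, using four replicates averaged. IC50 was derived by regression of the concentration–response curve.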

Rhizoctonia solani [4] = assay: Antifungal activity against Rhizoctonia solani assessed as inhibition of spore germination at 0.5% after 24 hr by compound microscopy; in short: as §1
Alternaria solani [5] = assay: Antifungal activity against Alternaria solani assessed as mycelial growth inhibition at 1% after 96 hr by agar overlay method; in short: as §2
Aspergillus flavus [6] = assay: Antifungal activity against Aspergillus flavus assessed as mycelial growth inhibition after 96 hr by agar overlay method; in short: as §2
Aspergillus niger [7] = assay: Antifungal activity against Aspergillus niger assessed as inhibition of spore germination at 0.25% after 24 hr by compound microscopy
Aspergillus niger [8] = assay: Antifungal activity against Aspergillus niger assessed as inhibition of spore germination at 0.5% after 24 hr by compound microscopy
Aspergillus niger [9] = assay: Antifungal activity against Aspergillus niger assessed as inhibition of spore germination at 0.10% after 24 hr by compound microscopy
Fusarium verticillioides [10] = assay: Antifungal activity against Fusarium verticillioides assessed as inhibition of spore germination at 0.25% after 24 hr by compound microscopy
In short: (§3)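 Spores were raised by growing the fungus 3 days at 25±2°C in aqueous PDA, rinsing the mycelium three times in distilled water, and holding it 2 more days. The suspension was adjusted to about 10^6 cfu/mL by hemacytometer and spread on slides carrying a thin PDA layer. An open watch glass held plant extract or essential oil (0.10–1.00% v/v), or sterile water as control. Slides were sealed in moist dishes for 24 h at 25±2°C. Encysted spores were counted at x100, and % inhibition was calculated against control.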

Curvularia [11] = assay: Antifungal activity against Curvularia sp. assessed as inhibition of spore germination at 1% after 24 hr by compound microscopy
Fusarium verticillioides [12] = assay: Antifungal activity against Fusarium verticillioides assessed as mycelial growth inhibition at 1% after 96 hr by agar overlay method; in short: as §2
Aspergillus flavus [13] = assay: Antifungal activity against Aspergillus flavus assessed as inhibition of spore germination at 0.5% after 24 hr by compound microscopy
Alternaria solani [14] = assay: Antifungal activity against Alternaria solani assessed as inhibition of spore germination at 0.10% after 24 hr by compound microscopy; in short: as §3
Fusarium verticillioides [15] = assay: Antifungal activity against Fusarium verticillioides assessed as inhibition of spore germination at 1% after 24 hr by compound microscopy; in short: as §3
Alternaria solani [16] = assay: Antifungal activity against Alternaria solani assessed as inhibition of spore germination at 0.5% after 24 hr by compound microscopy; in short: as §3
Rhizoctonia solani [17] = assay: Antifungal activity against Rhizoctonia solani assessed as mycelial growth inhibition after 96 hr by agar overlay method
In short: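 Agar overlay on PDA with extract or oil at 0.10, 0.25, 0.50 and 1.00% v/v. A 5 mm plug from a 7-day R. solani culture was incubated 96 h at 25±2°C, colony diameter was measured, and % inhibition versus untreated control was calculated in four replicates. IC50 was derived by regression of % inhibition against concentration.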

Curvularia [18] = assay: Antifungal activity against Curvularia sp. assessed as inhibition of spore germination at 0.5% after 24 hr by compound microscopy
Aspergillus flavus [19] = assay: Antifungal activity against Aspergillus flavus assessed as inhibition of spore germination at 1% after 24 hr by compound microscopy
Fusarium verticillioides [20] = assay: Antifungal activity against Fusarium verticillioides assessed as inhibition of spore germination at 0.10% after 24 hr by compound microscopy; in short: as §3
Alternaria solani [21] = assay: Antifungal activity against Alternaria solani assessed as inhibition of spore germination at 1% after 24 hr by compound microscopy; in short: as §3
Aspergillus niger [22] = assay: Antifungal activity against Aspergillus niger assessed as mycelial growth inhibition after 96 hr by agar overlay method; in short: as §2
Rhizoctonia solani [23] = assay: Antifungal activity against Rhizoctonia solani assessed as mycelial growth inhibition at 1% after 96 hr by agar overlay method
In short: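 PDA containing plant extract or essential oil (0.10–1.00% v/v) was used for the agar overlay. A 5 mm plug from a 7-day-old R. solani culture was placed upside down, then incubated 96 h at 25±2°C. Colony diameter was measured against a simultaneous untreated control, and inhibition was calculated as [(C−T)/C]×100. Four replicates were averaged.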

Rhizoctonia solani [24] = assay: Antifungal activity against Rhizoctonia solani assessed as inhibition of spore germination at 0.10% after 24 hr by compound microscopy; in short: as §3
Bipolaris oryzae [25] = assay: Antifungal activity against Bipolaris oryzae assessed as mycelial growth inhibition at 1% after 96 hr by agar overlay method; in short: as §2
Aspergillus niger [26] = assay: Antifungal activity against Aspergillus niger assessed as mycelial growth inhibition at 1% after 96 hr by agar overlay method; in short: as §2
Curvularia [27] = assay: Antifungal activity against Curvularia sp. assessed as mycelial growth inhibition at 1% after 96 hr by agar overlay method; in short: as §2
Aspergillus niger [28] = assay: Antifungal activity against Aspergillus niger assessed as inhibition of spore germination at 1% after 24 hr by compound microscopy
Alternaria solani [29] = assay: Antifungal activity against Alternaria solani assessed as inhibition of spore germination at 0.25% after 24 hr by compound microscopy; in short: as §3
Curvularia [30] = assay: Antifungal activity against Curvularia sp. assessed as inhibition of spore germination at 0.25% after 24 hr by compound microscopy
Aspergillus flavus [31] = assay: Antifungal activity against Aspergillus flavus assessed as inhibition of spore germination at 0.25% after 24 hr by compound microscopy
Fusarium verticillioides [32] = assay: Antifungal activity against Fusarium verticillioides assessed as inhibition of spore germination at 0.5% after 24 hr by compound microscopy; in short: as §3
Alternaria solani [33] = assay: Antifungal activity against Alternaria solani assessed as mycelial growth inhibition after 96 hr by agar overlay method; in short: as §2
Rhizoctonia solani [34] = assay: Antifungal activity against Rhizoctonia solani assessed as inhibition of spore germination at 0.25% after 24 hr by compound microscopy; in short: as §1
Nigrospora [35] = assay: Antifungal activity against Nigrospora sp. assessed as mycelial growth inhibition after 96 hr by agar overlay method; in short: as §2
Curvularia [36] = assay: Antifungal activity against Curvularia sp. assessed as inhibition of spore germination at 0.10% after 24 hr by compound microscopy
Bipolaris oryzae [37] = assay: Antifungal activity against Bipolaris oryzae assessed as mycelial growth inhibition after 96 hr by agar overlay method; in short: as §2
Curvularia [38] = assay: Antifungal activity against Curvularia sp. assessed as mycelial growth inhibition after 96 hr by agar overlay method; in short: as §2
Nigrospora [39] = assay: Antifungal activity against Nigrospora sp. assessed as mycelial growth inhibition at 1% after 96 hr by agar overlay method; in short: as §2
Aspergillus flavus [40] = assay: Antifungal activity against Aspergillus flavus assessed as mycelial growth inhibition at 1% after 96 hr by agar overlay method; in short: as §2
Curvularia [41] = assay: Antifungal activity against Curvularia sp. at 1%
Nigrospora [42] = assay: Antifungal activity against Nigrospora sp. at 1%
Fusarium verticillioides [43] = assay: Antifungal activity against Fusarium verticillioides at 1%
Fusarium verticillioides [44] = assay: Antifungal activity against Fusarium verticillioides at 0.25%
Aspergillus flavus [45] = assay: Antifungal activity against Aspergillus flavus at 1%
Rhizoctonia solani [46] = assay: Antifungal activity against Rhizoctonia solani at 1%
Rhizoctonia solani [47] = assay: Antifungal activity against Rhizoctonia solani at 0.25%
Nigrospora [48] = assay: Antifungal activity against Nigrospora sp. at 0.25%
Alternaria solani [49] = assay: Antifungal activity against Alternaria solani at 1%
Aspergillus niger [50] = assay: Antifungal activity against Aspergillus niger at 0.25%
Bipolaris oryzae [51] = assay: Antifungal activity against Bipolaris oryzae at 0.25%
Aspergillus flavus [52] = assay: Antifungal activity against Aspergillus flavus at 0.25%
Aspergillus niger [53] = assay: Antifungal activity against Aspergillus niger at 1%
Bipolaris oryzae [54] = assay: Antifungal activity against Bipolaris oryzae at 1%
Alternaria solani [55] = assay: Antifungal activity against Alternaria solani at 0.25%
Curvularia [56] = assay: Antifungal activity against Curvularia sp. at 0.25%
Colletotrichum = assay: Antifungal activity against Colletotrichum sp. at 1%

Q: Which results are given for `O=C1C2CC=CCC2C(=O)N1SC(Cl)(Cl)Cl` (stereo unspecified) [CAPTAN]?
A: growth inhibition (GI) (Rhizoctonia solani [1]): 100%; growth inhibition (GI) (Aspergillus flavus [2]): 100%; growth inhibition (GI) (Fusarium verticillioides [3]): 12.28%; growth inhibition (GI) (Rhizoctonia solani [4]): 100%; growth inhibition (GI) (Alternaria solani [5]): 2.63%; growth inhibition (GI) (Aspergillus flavus [6]): 8.13%; growth inhibition (GI) (Aspergillus niger [7]): 100%; growth inhibition (GI) (Aspergillus niger [8]): 100%; growth inhibition (GI) (Aspergillus niger [9]): 100%; growth inhibition (GI) (Fusarium verticillioides [10]): 100%; growth inhibition (GI) (Curvularia [11]): 100%; growth inhibition (GI) (Fusarium verticillioides [12]): 23.39%; growth inhibition (GI) (Aspergillus flavus [13]): 100%; growth inhibition (GI) (Alternaria solani [14]): 100%; growth inhibition (GI) (Fusarium verticillioides [15]): 100%; growth inhibition (GI) (Alternaria solani [16]): 100%; growth inhibition (GI) (Rhizoctonia solani [17]): 13.78%; growth inhibition (GI) (Curvularia [18]): 100%; growth inhibition (GI) (Aspergillus flavus [19]): 100%; growth inhibition (GI) (Fusarium verticillioides [20]): 100%; growth inhibition (GI) (Alternaria solani [21]): 100%; growth inhibition (GI) (Aspergillus niger [22]): 4.06%; growth inhibition (GI) (Rhizoctonia solani [23]): 17.06%; growth inhibition (GI) (Rhizoctonia solani [24]): 100%; growth inhibition (GI) (Bipolaris oryzae [25]): 21.1%; growth inhibition (GI) (Aspergillus niger [26]): 13.95%; growth inhibition (GI) (Curvularia [27]): 9.15%; growth inhibition (GI) (Aspergillus niger [28]): 100%; growth inhibition (GI) (Alternaria solani [29]): 100%; growth inhibition (GI) (Curvularia [30]): 100%; growth inhibition (GI) (Aspergillus flavus [31]): 100%; growth inhibition (GI) (Fusarium verticillioides [32]): 100%; growth inhibition (GI) (Alternaria solani [33]): 4.6%; growth inhibition (GI) (Rhizoctonia solani [34]): 100%; growth inhibition (GI) (Nigrospora [35]): 2.82%; growth inhibition (GI) (Curvularia [36]): 100%; growth inhibition (GI) (Bipolaris oryzae [37]): 1.11%; growth inhibition (GI) (Curvularia [38]): 8.45%; growth inhibition (GI) (Nigrospora [39]): 6.97%; growth inhibition (GI) (Aspergillus flavus [40]): 18.02%

Q: Which results are given for `C=CCc1ccc(O)c(OC)c1` [EUGENOL]?
A: growth inhibition (GI) (Rhizoctonia solani [1]): 100%; growth inhibition (GI) (Aspergillus flavus [2]): 54%; inhibition (INH) (Curvularia [41]): 97.04%; growth inhibition (GI) (Rhizoctonia solani [4]): 100%; growth inhibition (GI) (Aspergillus niger [7]): 65.6%; growth inhibition (GI) (Aspergillus niger [8]): 100%; growth inhibition (GI) (Aspergillus niger [9]): 37.59%; growth inhibition (GI) (Fusarium verticillioides [10]): 74.11%; growth inhibition (GI) (Curvularia [11]): 100%; inhibition (INH) (Nigrospora [42]): 98.23%; inhibition (INH) (Fusarium verticillioides [43]): 100%; inhibition (INH) (Fusarium verticillioides [44]): 100%; growth inhibition (GI) (Aspergillus flavus [13]): 100%; growth inhibition (GI) (Alternaria solani [14]): 14.41%; inhibition (INH) (Aspergillus flavus [45]): 100%; inhibition (INH) (Rhizoctonia solani [46]): 100%; growth inhibition (GI) (Fusarium verticillioides [15]): 100%; inhibition (INH) (Rhizoctonia solani [47]): 100%; growth inhibition (GI) (Alternaria solani [16]): 65.68%; growth inhibition (GI) (Curvularia [18]): 100%; growth inhibition (GI) (Aspergillus flavus [19]): 100%; growth inhibition (GI) (Fusarium verticillioides [20]): 21.88%; growth inhibition (GI) (Alternaria solani [21]): 100%; growth inhibition (GI) (Rhizoctonia solani [24]): 93.53%; inhibition (INH) (Nigrospora [48]): 50.04%; inhibition (INH) (Alternaria solani [49]): 100%; inhibition (INH) (Aspergillus niger [50]): 70.58%; inhibition (INH) (Bipolaris oryzae [51]): 86.98%; growth inhibition (GI) (Aspergillus niger [28]): 100%; inhibition (INH) (Aspergillus flavus [52]): 44.22%; inhibition (INH) (Aspergillus niger [53]): 100%; growth inhibition (GI) (Alternaria solani [29]): 24.16%; inhibition (INH) (Bipolaris oryzae [54]): 100%; growth inhibition (GI) (Curvularia [30]): 85.39%; growth inhibition (GI) (Aspergillus flavus [31]): 65.6%; growth inhibition (GI) (Fusarium verticillioides [32]): 100%; growth inhibition (GI) (Rhizoctonia solani [34]): 100%; inhibition (INH) (Alternaria solani [55]): 100%; growth inhibition (GI) (Curvularia [36]): 44.94%; inhibition (INH) (Curvularia [56]): 50.04%; inhibition (INH) (Colletotrichum): 100%
